Screening data from PubChem BioAssay.
Sampled rows, rich in hits. Any-hit rate of the full collection: about 3%.
S1P1 ag-PAM: agonists and agonism potentiators of human S1P1 receptor; S1P1 CRE-bla cells, forskolin, beta-lactamase FRET, potentiator mode; S1P1 agonist co-added at EC20, 2 nM; 100% = saturating reference agonist, 0% = basal; hit rate 0.57% among 56,000; activation, % at 9.5 µM; AID 449; P21453;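 active = activation above a cutoff set at the mean activation of all tested compounds plus 3 SD, cut at about 54% in these data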;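 note: forskolin at 4 µM as EC80 and the EC20 agonist is SEW2871; 100% = SEW2871 at its EC100 plus forskolin at EC80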
Target sequence (P21453 whole entry, looked up): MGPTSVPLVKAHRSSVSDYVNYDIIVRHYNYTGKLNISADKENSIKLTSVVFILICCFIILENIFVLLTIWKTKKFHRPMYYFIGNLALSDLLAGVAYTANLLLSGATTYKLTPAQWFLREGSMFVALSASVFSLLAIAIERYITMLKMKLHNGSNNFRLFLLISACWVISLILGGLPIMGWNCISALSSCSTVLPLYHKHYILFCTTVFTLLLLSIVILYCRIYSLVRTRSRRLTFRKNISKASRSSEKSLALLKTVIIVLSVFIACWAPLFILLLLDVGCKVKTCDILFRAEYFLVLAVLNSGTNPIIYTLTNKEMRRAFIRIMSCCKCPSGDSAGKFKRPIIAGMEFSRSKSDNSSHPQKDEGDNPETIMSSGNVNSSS
5HT1E ag: agonists of human 5-HT1E serotonin receptor. P28566. CHO 5-HT1E Ga15 NFAT-bla reporter, FRET; 0% DMSO wells, 100% control agonist wells. activation, % at 6 µM. hit rate 0.69% among 65,000. AID 574;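 active = activation above a set limit, the screen-wide mean activation plus 3 SD, cut at about 8.5% in these data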;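 note: 100% = positive control agonist at 1 µM giving full maximal response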
5HT1a antag: antagonists of human 5-HT1a serotonin receptor; P08908; CHO 5-HT1a Ga15 NFAT-bla reporter, antagonist mode; hit rate 0.68% among 62,000; AID 612; inhibition, % at 10 µM;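 active = inhibition above the mean of all tested compounds plus 3 SD, cut at about 43% in these data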;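 note: receptor stimulated by 5-CT agonist at 100 nM near EC80; beta-lactamase reporter measured by ratiometric fluorescence of a cleavable substrate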
HTR1E antagonist: antagonists of human 5-HT1E serotonin receptor. P28566. hit rate 0.99% among 65,000. AID 571. CHO 5-HT1E Ga15 NFAT-bla reporter, FRET, antagonist. inhibition, % at 6 µM;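 active = inhibition above a set limit, the mean inhibition across every tested compound plus 3 SD, cut at about 29% in these data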;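 note: signal is the 460 over 535 nm emission ratio of beta-lactamase substrate; 0% = agonist plus DMSO wells and 100% = wells without agonist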
5HT1a ag: agonists of human 5-HT1a serotonin receptor. CHO 5-HT1a Ga15 NFAT-bla reporter, FRET ratio; 0% basal, 100% maximal reference agonist. hit rate 0.56% among 65,000. activation, % at 10 µM. P08908;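 active = activation above the screen-wide mean activation plus 3 SD, cut at about 19% in these data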;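 note: 0% = DMSO wells and 100% = 5-CT at EC100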
S1P3 ag: S1P3 (human) receptor agonism; Q99500; S1P3 NFAT-BLA reporter cells, FRET ratio; relative to 1 µM S1P, basal subtracted; activation, % at 4.5 µM; hit rate 0.1% among 60,000; AID 373;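 active = activation above the screen-wide mean plus 3 SD, cut at about 4.5% in these data, passing the limit was not always enough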
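Assay system: stable CHO line with human S1P3, Gα16, NFAT-BLA reporter; Detection: FRET β-lactamase substrate fluorescence, excitation 405 nm, 460/535 nm emission ratio, background-subtracted; Read-out: percent activation versus median 1 µM S1P response, basal-subtracted, per plate; Incubation: cells plated overnight, compound 4 h 37 °C, substrate 2 h RT.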
* marks the source's active call; other numbers are inactive results; / = not tested or not shown.

SMILES | S1P1 ag-PAM | 5HT1E ag | 5HT1a antag | HTR1E antagonist | 5HT1a ag | S1P3 ag
COc1ccc(-c2noc(CSc3ccccc3)n2)cc1OC | -1 | 0 | -5 | -1 | 1 | -1
O=C(c1nc2n(n1)C(c1ccc(Cl)cc1)C=C(c1ccccc1)N2)N1CCOCC1 (configuration not stated) | / | -1 | 28 | 42* | -2 | 0
Cc1nn(-c2ccccc2)c(C)c1NS(=O)(=O)c1ccccc1 | -22 | -1 | 10 | 36* | -1 | 0
C=CCn1c(N)c(C(=O)Nc2ccccc2)c2nc3ccccc3nc21 | -60 | 6 | / | 1 | 27* | 4
N=c1n(CCN2CCCCC2)c2ccccc2n1CC(O)c1cccc(Br)c1 (configuration not stated) | -1 | 0 | 54* | -1 | -5 | -1
CCCc1cc(C(N)=O)c(NC(=O)c2cc(C)on2)s1 | 15 | -1 | 16 | -4 | 1 | -1
COC(=O)c1[nH]c2c(c1C)C(=O)CC(c1cccs1)C2 (configuration not stated) | -2 | 0 | 39 | 57* | -4 | -1
N#Cc1nc(COc2ccc(F)cc2)oc1N1CCC(Cc2ccccc2)CC1 | 10 | -1 | 56* | 1 | -4 | -1
CCCCCCc1cc2cc(C(=O)NC)c(=N)oc2cc1O | 5 | 2 | / | 2 | 33* | -2
COc1ccc(C)cc1Nc1cc(C)nc2nc(C)nn12 | -37 | 0 | 6 | -1 | 3 | 0
COc1ccc(-c2noc(-c3ccccc3C(=O)Nc3cccc(OC)c3)n2)cc1 | 14 | -1 | 37 | -7 | 0 | -1
Cc1cccc(N2CCN(C(=O)CSCc3c(C)noc3C)CC2)c1C | 82* | 1 | 17 | 2 | -1 | -1
COc1ccc(C(=O)N2CCN(C(=O)c3cc(OC)c(OC)c(OC)c3)CC2)cc1 | 4 | 1 | -4 | -10 | 1 | 0
CCOC(=O)C(OC(=O)c1sc(=S)n(C)c1C)C(C)=O (configuration not stated) | -7 | -1 | / | 10 | -2 | -4
CCOC(=O)c1c(NC(=O)c2nn(CC)cc2Br)c(C#N)cn1-c1ccccc1 | -26 | 0 | 18 | 40* | 1 | 0
CCOc1ccccc1NC(=O)CN(c1cc(C)cc(C)c1)S(=O)(=O)c1c(C)noc1C | 14 | 0 | 3 | -10 | 1 | -1
CC(C)n1c2ccccc2c2nc3ccccc3nc21 | -38 | 0 | 6 | 32* | 5 | 0
Cn1c(=O)cc(OCC(=O)NCCCN2CCN(c3ccccc3F)CC2)c2ccccc21 | 3 | 6 | 61* | 2 | 5 | -1
Cc1oc(-c2ccc(Cl)cc2)nc1CN1CCCC(C(=O)NCc2ccccn2)C1 (configuration not stated) | 5 | 1 | 2 | -2 | 1 | 0
c1ccc2c(c1)[nH]c1nc(SCCN3CCOCC3)nnc12 | / | 0 | -3 | 3 | 1 | -1
O=C1c2ccccc2C(O)N1Cc1ccco1 (configuration not stated) | 20 | 0 | 4 | 19 | 0 | 23
O=C(NCCCN1CCCC1=O)c1cncc(Br)c1 | -1 | 0 | -8 | -5 | -1 | -1
COC(=O)CC(=O)Cc1nc(N)nc(Nc2ccc(C)c(C)c2)n1 | 6 | 52* | / | 4 | -3 | -3
COc1ccc(-n2nnnc2-c2cccc(OC)c2)cc1 | -1 | -1 | 20 | 35* | -2 | 0
COc1ccc(CN(C(=O)CSc2nnc(-c3ccc(F)cc3)o2)c2ccc(F)cc2)cc1 | 11 | 0 | 0 | -2 | 2 | 0
SMILES | S1P1 ag-PAM | 5HT1E ag | 5HT1a antag | HTR1E antagonist | 5HT1a ag | S1P3 ag
O=C(NC1CCCCC1)C1CCCN1S(=O)(=O)c1cccc2nsnc12 (configuration not stated) | -14 | -1 | -6 | 10 | -2 | 0
O=C(c1cccc(S(=O)(=O)NCCOc2ccccc2)c1)N1CCN(c2ncccn2)CC1 | -2 | 1 | -22 | -3 | -2 | -1
CC1(C2(O)CC(c3ccccc3)ON2)CCCCC1 (configuration not stated) | -7 | -1 | / | 37* | 3 | -4
Cc1noc(/C=C/N(C)C)c1S(=O)(=O)N1CCCC(C(=O)NC(C)c2ccccc2)C1 (configuration not stated) | 6 | 0 | -1 | -9 | -5 | 0
CCOC(=O)c1c(N)c(C#N)cn1-c1ccccc1 | -14 | 0 | -5 | 6 | -2 | 0
COc1ccccc1N1CCN(CC(O)c2ccc3cc[nH]c3c2)CC1 (configuration not stated) | 19 | 2 | 87* | 21 | 6 | -1
C=CCn1c(=O)c2ccccc2n2c(SCc3nnc(-c4ccccc4Br)o3)nnc12 | -25 | 0 | -10 | 10 | 0 | 0
COc1ccccc1N1CCN(C(=O)N2CCOCC2)CC1 | -13 | -1 | -10 | -2 | -3 | 0
CCC1CCCCN1C(=O)CSc1nnc(-c2c[nH]c3ccccc23)o1 (configuration not stated) | 79* | 1 | -14 | -131 | 1 | -1
O=C(Nc1ccc2c(c1)OCCO2)C1CCCN1S(=O)(=O)c1cccc2cccnc12 (configuration not stated) | 6 | -1 | 5 | 1 | 75* | 0
COc1cccc(C(=O)N2CCN(Cc3ccco3)CC2)c1OC | -23 | -1 | 1 | -2 | -3 | 0
COc1cc2c(C(=O)NCCCN3CCN(c4cccc(Cl)c4)CC3)cn(C)c(=O)c2cc1OC | / | 16* | 5 | 12 | 12 | /
CCCc1nc2ccccc2c2nc(N)nn12 | -28 | 1 | -5 | 34* | -3 | 0
O=C(Cc1ccccc1)CC1(O)C(=O)Nc2ccccc21 (configuration not stated) | 2 | -1 | 4 | 1 | -4 | 0
O=C(CC(=O)N1CCN(c2ccccn2)CC1)Nc1ccc2nc3n(c(=O)c2c1)CCCCC3 | -32 | 0 | -11 | 0 | 11 | 0
Cn1cc(C(=O)NCCN2CCN(c3cccc(Cl)c3)CC2)c2c3ccccc3n(C)c2c1=O | -9 | 1 | -2 | 2 | 2 | 0
CC(NC(=O)Nc1ccccc1O)(C(F)(F)F)C(F)(F)F | -26 | 0 | -10 | -10 | 0 | 0
CCOc1ccc(N(CC(=O)Nc2ccc(C)c(C)c2)S(=O)(=O)c2c(C)noc2C)cc1 | 28 | 0 | 18 | 6 | 0 | -2
O=C(Nc1ncnc2c1CCC2)C12CC3CC(CC(C3)C1)C2 | -2 | 0 | 2 | 16 | 40* | -1
COC(=O)CS(=O)(=O)c1nnc([C@H](Cc2ccccc2)NC(=O)OC(C)(C)C)o1 | 56* | 0 | 33 | 29* | -7 | -1
O=C(CN1CCN(c2ccccn2)CC1)Nc1ccc2ccccc2c1 | 6 | 0 | 5 | -6 | 0 | 0
